The subject of series [1] is Human immunodeficiency virus 1. In words: Inhibition of HIV-1 RT-RNase H domain expressed in Escherichia coli JM109 at 30 uM using HTS-1 as substrate preincubated for 10 mins followed by substrate/MgCl2 addition incubated for 10 mins by fluorescence-based assay. The method, boiled down:
(§1)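 Order-of-addition RNase H assay, HIV-1 RT in this format. Final conditions: 100 nM RT, 250 nM HTS-1 RNA/DNA duplex, 6 mM MgCl2, 30 µM inhibitor, 1% DMSO. RT is pre-incubated 10 min at 37 °C with the specified components. Missing components are then added and the reaction runs 10 min at 37 °C. Fluorescence signal is corrected against a DMSO-only control. Mean ± SD of two independent experiments.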

The test system of series [2] is Human immunodeficiency virus 1. Put plainly: Inhibition of HIV-1 RT-RNase H domain expressed in Escherichia coli JM109 at 30 uM using HTS-1 as substrate preincubated with compound/substrate for 10 mins followed by MgCl2 addition incubated for 10 mins by fluorescence-based assay. The method, boiled down: as §1
Series [3] relates to Human immunodeficiency virus 1. In words: Inhibition of HIV-1 RT-RNase H domain expressed in Escherichia coli JM109 at 30 uM using HTS-1 as substrate preincubated with substrate for 10 mins followed by compound/MgCl2 addition incubated for 10 mins by fluorescence-based assay. The method in brief: as §1
In series [4] the test system is Human immunodeficiency virus 1. Put plainly: Inhibition of HIV-1 RT-RNase H domain expressed in Escherichia coli JM109 at 30 uM using HTS-1 as substrate preincubated with substrate for 10 mins followed by compound/MgCl2 addition incubated for 2 mins by fluorescence-based assay. The method, boiled down:
(§2)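 Excess-RT order-of-addition RNase H assay. RT is pre-incubated 10 min at 37 °C with inhibitor or with substrate. Remaining components are added and the reaction runs 2 min at 37 °C. Fluorescence is DMSO-control corrected. Mean ± SD of two independent experiments.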

Series [5] has as its system Human immunodeficiency virus 1. Put plainly: Inhibition of HIV-1 RT-RNase H domain expressed in Escherichia coli JM109 at 30 uM using HTS-1 as substrate preincubated with compound and MgCl2 for 10 mins followed by substrate addition incubated for 10 mins by fluorescence-based assay. The method in brief:
as §1

Series [6] can be described thus: Cytotoxicity against human HeLa P4/R5 cells up to 25 uM. It counts as cell-based.
Series [7] deals with Human immunodeficiency virus 1. In words: Inhibition of HIV-1 RT-RNase H domain expressed in Escherichia coli JM109 at 30 uM using HTS-1 as substrate preincubated for 10 mins followed by substrate/MgCl2 addition incubated for 2 mins by fluorescence-based assay. The method in brief:
as §2

The subject of series [8] is Human immunodeficiency virus 1. In words: Antiviral activity against HIV-1 infected in human HeLa P4/R5 cells assessed as inhibition of virus replication pretreated for 16 hrs followed by infection measured after 48 hrs by fluorescence-based beta-galactosidase detection assay. It counts as functional, organism-based. The method, boiled down: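 P4R5 indicator cells (CD4, CXCR4, CCR5; HIV LTR-driven β-galactosidase reporter) seeded at 5×10^3 per well in DMEM/10% FBS with puromycin 0.5 µg/ml. Drug exposure 16 h, then HIV infection and a further 48 h. Infection read by fluorescence-based β-galactosidase detection. Triplicate data points; EC50 taken from dose-response.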

Series [9] is described as follows: Inhibition of HIV-1 RT-RNase H domain fragment expressed in Escherichia coli by fluorescence-based assay. Also noted: species or system Human immunodeficiency virus 1.
The target in series [10] is Human immunodeficiency virus type 1 reverse transcriptase (Human immunodeficiency virus 1, UniProt Q72547). In words: Inhibition of HIV-1 RT RNA-dependent DNA polymerase activity expressed in Escherichia coli JM109 using [3H]TTP/ poly(rA)-oligo(dT)16 as substrate incubated for 20 mins by liquid scintillation spectrometric analysis. The method in brief:
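RNA-dependent DNA polymerase reaction in 50 mM Tris-HCl pH 7.4 (37°C), 60 mM KCl, 5 mM MgCl2, with 10 µM [3H]-TTP and 40 nM poly(rA)-oligo(dT)16. Started with 10 nM RT, 20 min at 37°C. Quenched in ice-cold 10% TCA plus 20 mM sodium pyrophosphate, glass-fiber filtered, washed with TCA and ethanol. Incorporation counted by liquid scintillation.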

Series [11] can be described thus: Inhibition of HIV-1 RT-RNase H activity expressed in Escherichia coli JM109 using RNA 5'-end directed cleavage measuring HTS-3 as substrate by fluorescence-based assay. More on the design: species or system Human immunodeficiency virus 1. The method in brief:
(§3)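 RT RNase H cleavage of fluorescein/Dabcyl-labelled RNA/DNA duplexes, with substrate in excess over RT. HTS-1 probes internal cleavage, HTS-2 DNA 3'-end-directed cleavage, and HTS-3 (fluorescein RNA annealed to Dabcyl DNA) RNA 5'-end-directed cleavage.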

Series [12] can be described thus: Inhibition of HIV-1 RT-RNase H activity expressed in Escherichia coli JM109 using DNA 3'-end directed cleavage measuring HTS-2 as substrate by fluorescence-based assay. Also noted: species or system Human immunodeficiency virus 1. The method in brief:
as §3

Series [13] is described as follows: Inhibition of HIV-1 RT-RNase H activity expressed in Escherichia coli JM109 using internal cleavage measuring HTS-1 as substrate by fluorescence-based assay. Also noted: species or system Human immunodeficiency virus 1. The method in brief:
as §3

The target in series [14] is Human immunodeficiency virus type 1 integrase (Human immunodeficiency virus 1, UniProt Q7ZJM1, C280S/F185K). Put plainly: Inhibition of full-length HIV-1 integrase F185K/C280S double mutant strand transfer activity expressed in Escherichia coli BL21(DE3) using oligo DNA as substrate preincubated for 10 mins followed by substrate addition incubated for 30 mins by plate reader analysis.
Sequence of Human immunodeficiency virus type 1 integrase (Q7ZJM1 entry or part of it C280S/F185K): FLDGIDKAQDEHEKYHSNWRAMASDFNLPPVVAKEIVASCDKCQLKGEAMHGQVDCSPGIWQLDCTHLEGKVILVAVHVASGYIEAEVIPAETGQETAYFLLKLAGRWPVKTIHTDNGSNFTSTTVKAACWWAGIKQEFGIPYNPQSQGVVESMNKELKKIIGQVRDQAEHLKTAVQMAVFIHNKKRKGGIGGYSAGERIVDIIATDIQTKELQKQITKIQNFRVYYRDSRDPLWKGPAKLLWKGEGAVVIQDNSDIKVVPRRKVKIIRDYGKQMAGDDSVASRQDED

In the case of `O=C(O)c1cn(Cc2cccc3ccccc23)cc(O)c1=O`, the inhibition came out at 58% in series [1]; 35% in [2]; 28% in series [3]; 61% in series [4]; 51% in series [5]; 82% in series [7]. The inhibition result in series [8] was “Dose-dependent effect”. The molecule further returned a CC50 in series [6] of more than 25 µM. In series [8] (Human immunodeficiency virus 1, P4/R5), the half-maximal effective concentration (EC50) came to 10 µM.

`NS(=O)(=O)c1ccc(-c2ccc(Cn3cc(O)c(=O)c(C(=O)O)c3)cc2)cc1`: the inhibition in series [1] was 97%; in series [2], 68%; in series [3], 14%; in series [4], 80%; in series [5] it was 79%; in series [7], 92%. In addition, the IC50 is 1.3 µM in series [9]; 1.2 µM in series [10]; 1 µM in series [11]; 1.5 µM in series [12]; 0.65 µM in [13]; more than 100 µM in series [14].

These data come from ChEMBL document CHEMBL3817772, “Design, Synthesis, and Biological Evaluations of Hydroxypyridonecarboxylic Acids as Inhibitors of HIV Reverse Transcriptase Associated RNase H” (J Med Chem, 2016).
